In ChEMBL document CHEMBL5042469, “Unique Molecular Interaction with the Histone Deacetylase 6 Catalytic Tunnel: Crystallographic and Biological Characterization of a Model Chemotype” (J Med Chem, 2021):

Experiments:
MV4-11 = test: Induction of apoptosis in human MV4-11 cells assessed as late apoptotic cells at 1 uM incubated for 15 mins by Annexin-V/FITC staining based FACS analysis (reference value: 4.36%); type: functional; details: 0.25 h
Outline: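 MV4-11 cells were dosed, then washed twice in cold PBS and resuspended in binding buffer at 1×10^6 cells/mL. Cells were stained with FITC-annexin V and propidium iodide for 15 min in the dark, diluted with binding buffer and analysed by flow cytometry within 1 h. Quadrants: LL viable, LR early apoptotic, UR late apoptotic. Duplicate experiments averaged; DMSO control.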

[1] = target: T1, Protein deacetylase HDAC6 (Homo sapiens, UniProt Q9UBN7); test: Binding affinity to human HDAC6 by jump dilution assay
T1 sequence (Q9UBN7 whole entry): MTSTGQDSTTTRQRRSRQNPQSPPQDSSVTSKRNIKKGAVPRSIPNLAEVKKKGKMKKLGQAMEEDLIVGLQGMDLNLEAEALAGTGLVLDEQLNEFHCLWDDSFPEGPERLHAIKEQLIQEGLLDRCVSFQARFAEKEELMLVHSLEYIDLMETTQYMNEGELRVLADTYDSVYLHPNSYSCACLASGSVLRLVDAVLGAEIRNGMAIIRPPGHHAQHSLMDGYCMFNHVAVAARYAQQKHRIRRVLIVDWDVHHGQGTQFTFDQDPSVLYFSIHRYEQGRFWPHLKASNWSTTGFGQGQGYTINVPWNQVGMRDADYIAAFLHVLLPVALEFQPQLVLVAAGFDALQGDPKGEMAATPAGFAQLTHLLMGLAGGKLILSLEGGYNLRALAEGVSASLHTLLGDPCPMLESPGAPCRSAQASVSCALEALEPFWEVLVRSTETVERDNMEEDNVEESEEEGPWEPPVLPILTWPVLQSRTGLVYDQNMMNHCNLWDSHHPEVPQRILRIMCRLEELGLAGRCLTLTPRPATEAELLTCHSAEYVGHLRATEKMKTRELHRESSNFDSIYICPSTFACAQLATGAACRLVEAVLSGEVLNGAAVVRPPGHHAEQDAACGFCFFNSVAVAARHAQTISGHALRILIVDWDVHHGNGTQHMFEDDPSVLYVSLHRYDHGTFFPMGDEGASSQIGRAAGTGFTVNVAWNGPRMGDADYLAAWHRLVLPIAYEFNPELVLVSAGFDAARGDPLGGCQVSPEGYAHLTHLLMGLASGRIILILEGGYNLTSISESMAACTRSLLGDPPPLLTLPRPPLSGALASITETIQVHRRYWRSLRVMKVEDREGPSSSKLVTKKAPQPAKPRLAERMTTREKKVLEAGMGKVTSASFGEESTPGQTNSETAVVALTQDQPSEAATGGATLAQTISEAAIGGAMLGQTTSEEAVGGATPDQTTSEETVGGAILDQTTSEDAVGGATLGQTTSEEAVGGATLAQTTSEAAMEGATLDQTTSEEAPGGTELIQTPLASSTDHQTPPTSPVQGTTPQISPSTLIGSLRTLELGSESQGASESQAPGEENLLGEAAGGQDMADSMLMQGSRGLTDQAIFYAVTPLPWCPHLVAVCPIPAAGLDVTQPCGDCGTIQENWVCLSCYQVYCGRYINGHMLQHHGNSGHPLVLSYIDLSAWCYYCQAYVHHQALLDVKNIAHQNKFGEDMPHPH

[2] = target: Polyamine deacetylase HDAC10 (Homo sapiens, UniProt Q969S8); test: Inhibition of full length human HDAC10 using FAM-labeled acetylated peptide as substrate by electrophoretic mobility shift assay
Sequence of Polyamine deacetylase HDAC10 (Q969S8 whole entry, canonical isoform): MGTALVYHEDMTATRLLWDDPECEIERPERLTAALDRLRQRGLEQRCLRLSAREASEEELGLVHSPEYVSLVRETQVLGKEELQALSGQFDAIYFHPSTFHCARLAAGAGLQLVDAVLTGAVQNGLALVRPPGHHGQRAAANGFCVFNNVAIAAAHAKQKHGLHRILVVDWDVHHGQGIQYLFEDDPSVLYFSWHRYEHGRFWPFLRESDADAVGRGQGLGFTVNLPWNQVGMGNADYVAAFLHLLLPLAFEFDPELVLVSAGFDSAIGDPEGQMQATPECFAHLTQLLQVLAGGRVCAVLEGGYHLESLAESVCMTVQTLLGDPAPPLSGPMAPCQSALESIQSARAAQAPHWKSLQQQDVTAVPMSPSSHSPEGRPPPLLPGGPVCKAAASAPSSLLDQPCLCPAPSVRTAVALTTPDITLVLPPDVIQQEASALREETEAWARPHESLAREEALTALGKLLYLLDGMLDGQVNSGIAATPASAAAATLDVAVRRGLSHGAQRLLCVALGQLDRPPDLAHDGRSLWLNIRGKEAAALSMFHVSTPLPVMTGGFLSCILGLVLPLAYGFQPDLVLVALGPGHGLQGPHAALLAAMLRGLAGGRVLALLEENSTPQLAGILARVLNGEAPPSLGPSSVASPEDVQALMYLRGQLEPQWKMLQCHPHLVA
Outline: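 Full-length human HDAC isoform enzymatic assay by electrophoretic mobility shift, using a FAM-labelled acetylated peptide substrate. […] Values are the mean of duplicate experiments with 95% confidence intervals.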

[3] = target: T1, Protein deacetylase HDAC6; test: Inhibition of full length human HDAC6 preincubated for 3 hrs

Row | Ki [1] [nM] | IC50 [2] [nM] | IC50 [3] [nM] | Structure (SMILES) | Activity (MV4-11) [%]
1 | – | – | – | O=C(CCCCCCNC(=O)c1cnc(N(c2ccccc2)c2ccccc2Cl)nc1)NO [CITARINOSTAT] | 9.54
2 | 0.7 | 572 | 2 | O=C(NO)c1ccc(CN(Cc2cccnc2)S(=O)(=O)c2cc(F)c(F)c(F)c2F)cc1 | –
